ChEMBL document CHEMBL1131619, “32-Ascomycinyloxyacetic acid derived immunosuppressants. Independence of immunophilin binding and immunosuppressive potency” (J Med Chem, 1998)

How the values were obtained:
Homo sapiens = species: Homo sapiens; experiment: Inhibition of human mixed lymphocyte response (MLR); format: functional
How it was run: (§1)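 IC50 values are reported as mean ± SD for the stated number of determinations, using human cells or protein.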

[1] = target: Peptidyl-prolyl cis-trans isomerase FKBP1A (Homo sapiens, UniProt P62942); experiment: Inhibitory binding activity against human Immunophilin-FK-506 binding protein 12; how it was run: as §1
Sequence of Peptidyl-prolyl cis-trans isomerase FKBP1A (P62942 whole entry): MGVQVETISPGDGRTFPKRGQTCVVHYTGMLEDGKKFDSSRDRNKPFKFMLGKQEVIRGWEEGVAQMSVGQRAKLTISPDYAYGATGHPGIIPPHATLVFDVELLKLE

Rattus norvegicus = experiment: Inhibition of rat popliteal lymph node (PLN) hyperplasia when given ip; format: functional
How it was run: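 Popliteal lymph node hyperplasia is induced in Lewis rats by Brown Norway rat cells, and its inhibition is measured.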

SMILES | IC50 (Homo sapiens) [nM] | IC50 [1] [nM] | ED50 (Rattus norvegicus) [mg/kg/day]
CC[C@@H]1/C=C(\C)C[C@H](C)C[C@H](OC)[C@H]2O[C@@](O)(C(=O)C(=O)N3CCCC[C@H]3C(=O)O[C@H](/C(C)=C/C3CC[C@@H](OCC(=O)N(C)CCc4ccccc4)[C@H](OC)C3)[C@H](C)[C@@H](O)CC1=O)[C@H](C)C[C@@H]2OC (some centres undefined) | 0.64 | 0.4 | > 3
CC[C@@H]1/C=C(\C)C[C@H](C)C[C@H](OC)[C@H]2O[C@@](O)(C(=O)C(=O)N3CCCC[C@H]3C(=O)O[C@H](/C(C)=C/C3CC[C@@H](OCC(=O)Nc4cccc(C(F)(F)F)c4)[C@H](OC)C3)[C@H](C)[C@@H](O)CC1=O)[C@H](C)C[C@@H]2OC (some centres undefined) | 0.14 | 470 | 
CC[C@@H]1/C=C(\C)C[C@H](C)C[C@H](OC)[C@H]2O[C@@](O)(C(=O)C(=O)N3CCCC[C@H]3C(=O)O[C@H](/C(C)=C/C3CC[C@@H](OCC(=O)Nc4ccccn4)[C@H](OC)C3)[C@H](C)[C@@H](O)CC1=O)[C@H](C)C[C@@H]2OC (some centres undefined) | 0.05 | 2.4 | 
CC[C@@H]1/C=C(\C)C[C@H](C)C[C@H](OC)[C@H]2O[C@@](O)(C(=O)C(=O)N3CCCC[C@H]3C(=O)O[C@H](/C(C)=C/C3CC[C@@H](OCC(=O)NCCc4ccccc4)[C@H](OC)C3)[C@H](C)[C@@H](O)CC1=O)[C@H](C)C[C@@H]2OC (some centres undefined) | 0.34 | 13 | > 3
CC[C@@H]1/C=C(\C)C[C@H](C)C[C@H](OC)[C@H]2O[C@@](O)(C(=O)C(=O)N3CCCC[C@H]3C(=O)O[C@H](/C(C)=C/C3CC[C@@H](OCC(=O)Nc4ccc(OC)cc4)[C@H](OC)C3)[C@H](C)[C@@H](O)CC1=O)[C@H](C)C[C@@H]2OC (some centres undefined) | 0.04 | 50 | 
CC[C@@H]1/C=C(\C)C[C@H](C)C[C@H](OC)[C@H]2O[C@@](O)(C(=O)C(=O)N3CCCC[C@H]3C(=O)O[C@H](/C(C)=C/C3CC[C@@H](OCC(=O)N(C)Cc4ccccc4)[C@H](OC)C3)[C@H](C)[C@@H](O)CC1=O)[C@H](C)C[C@@H]2OC (some centres undefined) | 0.09 | 5.6 | > 3
CC[C@@H]1/C=C(\C)C[C@H](C)C[C@H](OC)[C@H]2O[C@@](O)(C(=O)C(=O)N3CCCC[C@H]3C(=O)O[C@H](/C(C)=C/C3CC[C@@H](OCC(=O)Nc4ccc(C(F)(F)F)cc4)[C@H](OC)C3)[C@H](C)[C@@H](O)CC1=O)[C@H](C)C[C@@H]2OC (some centres undefined) | 0.23 | 570 | 
CC[C@@H]1/C=C(\C)C[C@H](C)C[C@H](OC)[C@H]2O[C@@](O)(C(=O)C(=O)N3CCCC[C@H]3C(=O)O[C@H](/C(C)=C/C3CC[C@@H](OCC(=O)Nc4ccncc4)[C@H](OC)C3)[C@H](C)[C@@H](O)CC1=O)[C@H](C)C[C@@H]2OC (some centres undefined) | 0.16 | 3.2 | 
CC[C@@H]1/C=C(\C)C[C@H](C)C[C@H](OC)[C@H]2O[C@@](O)(C(=O)C(=O)N3CCCC[C@H]3C(=O)O[C@H](/C(C)=C/C3CC[C@@H](OCC(=O)Nc4ccc(C)cc4)[C@H](OC)C3)[C@H](C)[C@@H](O)CC1=O)[C@H](C)C[C@@H]2OC (some centres undefined) | 0.02 | 71 | 
CC[C@@H]1/C=C(\C)C[C@H](C)C[C@H](OC)[C@H]2O[C@@](O)(C(=O)C(=O)N3CCCCC3C(=O)O[C@H](/C(C)=C/C3CC[C@@H](OCC(=O)OCc4ccccc4)[C@H](OC)C3)[C@H](C)[C@@H](O)CC1=O)[C@H](C)C[C@@H]2OC (some centres undefined) | 7.62 | 68 | > 3
CC[C@@H]1/C=C(\C)C[C@H](C)C[C@H](OC)[C@H]2O[C@@](O)(C(=O)C(=O)N3CCCC[C@H]3C(=O)O[C@H](/C(C)=C/C3CC[C@@H](OCC(=O)N(C)c4ccccc4)[C@H](OC)C3)[C@H](C)[C@@H](O)CC1=O)[C@H](C)C[C@@H]2OC (some centres undefined) | 0.26 | 2.9 | 1.9
CCOC(=O)CO[C@@H]1CCC(/C=C(\C)[C@H]2OC(=O)[C@@H]3CCCCN3C(=O)C(=O)[C@]3(O)O[C@H]([C@@H](OC)C[C@@H](C)C/C(C)=C/[C@@H](CC)C(=O)C[C@H](O)[C@H]2C)[C@@H](OC)C[C@H]3C)C[C@H]1OC (some centres undefined) | 0.91 | 9.4 | > 3
CC[C@@H]1/C=C(\C)C[C@H](C)C[C@H](OC)[C@H]2O[C@@](O)(C(=O)C(=O)N3CCCC[C@H]3C(=O)O[C@H](/C(C)=C/C3CC[C@@H](OCC(=O)Nc4ccc(Cl)cc4)[C@H](OC)C3)[C@H](C)[C@@H](O)CC1=O)[C@H](C)C[C@@H]2OC (some centres undefined) | 0.07 | 180 | 
CC[C@@H]1/C=C(\C)C[C@H](C)C[C@H](OC)[C@H]2O[C@@](O)(C(=O)C(=O)N3CCCC[C@H]3C(=O)O[C@H](/C(C)=C/C3CC[C@@H](OCC(=O)Nc4ccc(N5CCOCC5)cc4)[C@H](OC)C3)[C@H](C)[C@@H](O)CC1=O)[C@H](C)C[C@@H]2OC (some centres undefined) | 0.58 | 19 | 
CC[C@@H]1/C=C(\C)C[C@H](C)C[C@H](OC)[C@H]2O[C@@](O)(C(=O)C(=O)N3CCCC[C@H]3C(=O)O[C@H](/C(C)=C/C3CC[C@@H](OCC(=O)Nc4ccc(Cl)c(Cl)c4)[C@H](OC)C3)[C@H](C)[C@@H](O)CC1=O)[C@H](C)C[C@@H]2OC (some centres undefined) | 0.55 | 500 | 
CC[C@@H]1/C=C(\C)C[C@H](C)C[C@H](OC)[C@H]2O[C@@](O)(C(=O)C(=O)N3CCCC[C@H]3C(=O)O[C@H](/C(C)=C/C3CC[C@@H](OCC(=O)Nc4cccnc4)[C@H](OC)C3)[C@H](C)[C@@H](O)CC1=O)[C@H](C)C[C@@H]2OC (some centres undefined) | 0.1 | 3.3 | 
CC[C@@H]1/C=C(\C)C[C@H](C)C[C@H](OC)[C@H]2O[C@@](O)(C(=O)C(=O)N3CCCC[C@H]3C(=O)O[C@H](/C(C)=C/C3CC[C@@H](OCC(=O)Nc4cccc(F)c4)[C@H](OC)C3)[C@H](C)[C@@H](O)CC1=O)[C@H](C)C[C@@H]2OC (some centres undefined) | 0.16 | 180 | 
CC[C@@H]1/C=C(\C)C[C@H](C)C[C@H](OC)[C@H]2O[C@@](O)(C(=O)C(=O)N3CCCC[C@H]3C(=O)O[C@H](/C(C)=C/C3CC[C@@H](OCC(=O)NC4CCCCC4)[C@H](OC)C3)[C@H](C)[C@@H](O)CC1=O)[C@H](C)C[C@@H]2OC (some centres undefined) | 0.47 | 2 | 
CC[C@@H]1/C=C(\C)C[C@H](C)C[C@H](OC)[C@H]2O[C@@](O)(C(=O)C(=O)N3CCCC[C@H]3C(=O)O[C@H](/C(C)=C/C3CC[C@@H](OCC(=O)Nc4ccc(F)cc4)[C@H](OC)C3)[C@H](C)[C@@H](O)CC1=O)[C@H](C)C[C@@H]2OC (some centres undefined) | 0.03 | 46 | 
CC[C@@H]1/C=C(\C)C[C@H](C)C[C@H](OC)[C@H]2O[C@@](O)(C(=O)C(=O)N3CCCC[C@H]3C(=O)O[C@H](/C(C)=C/C3CC[C@@H](OCC(=O)Nc4ccccc4)[C@H](OC)C3)[C@H](C)[C@@H](O)CC1=O)[C@H](C)C[C@@H]2OC (some centres undefined) | 0.29 | 170 | 1.4
CC[C@@H]1/C=C(\C)C[C@H](C)C[C@H](OC)[C@H]2O[C@@](O)(C(=O)C(=O)N3CCCC[C@H]3C(=O)O[C@H](/C(C)=C/C3CC[C@@H](OCC(=O)O)[C@H](OC)C3)[C@H](C)[C@@H](O)CC1=O)[C@H](C)C[C@@H]2OC (some centres undefined) | 140 | 4 | > 3
CC[C@@H]1/C=C(\C)C[C@H](C)C[C@H](OC)[C@H]2O[C@@](O)(C(=O)C(=O)N3CCCC[C@H]3C(=O)O[C@H](/C(C)=C/C3CC[C@@H](OCC(=O)NCc4ccccc4)[C@H](OC)C3)[C@H](C)[C@@H](O)CC1=O)[C@H](C)C[C@@H]2OC (some centres undefined) | 0.79 | 48 | 1.2
CC[C@@H]1/C=C(\C)C[C@H](C)C[C@H](OC)[C@H]2O[C@@](O)(C(=O)C(=O)N3CCCC[C@H]3C(=O)O[C@H](/C(C)=C/C3CC[C@@H](OCC(N)=O)[C@H](OC)C3)[C@H](C)[C@@H](O)CC1=O)[C@H](C)C[C@@H]2OC (some centres undefined) | 0.13 | 0.6 | 0.3
CC[C@@H]1/C=C(\C)C[C@H](C)C[C@H](OC)[C@H]2O[C@@](O)(C(=O)C(=O)N3CCCC[C@H]3C(=O)O[C@H](/C(C)=C/C3CC[C@@H](OCC(=O)Nc4ccc(O)cc4)[C@H](OC)C3)[C@H](C)[C@@H](O)CC1=O)[C@H](C)C[C@@H]2OC (some centres undefined) | 0.14 | 16 | 
CC[C@@H]1/C=C(\C)C[C@H](C)C[C@H](OC)[C@H]2O[C@@](O)(C(=O)C(=O)N3CCCC[C@H]3C(=O)O[C@H](/C(C)=C/[C@@H]3CC[C@@H](O)[C@H](OC)C3)[C@H](C)[C@@H](O)CC1=O)[C@H](C)C[C@@H]2OC [ASCOMYCIN] |  | 2.1 | 0.3
CO[C@H]1C[C@@H]2CC[C@@H](C)[C@@](O)(O2)C(=O)C(=O)N2CCCC[C@H]2C(=O)O[C@H]([C@H](C)C[C@@H]2CC[C@@H](O)[C@H](OC)C2)CC(=O)[C@H](C)/C=C(\C)[C@@H](O)[C@@H](OC)C(=O)[C@H](C)C[C@H](C)/C=C/C=C/C=C/1C [SIROLIMUS] | 1.27 |  | 2.1
C=CC[C@@H]1/C=C(\C)C[C@H](C)C[C@H](OC)[C@H]2O[C@@](O)(C(=O)C(=O)N3CCCC[C@H]3C(=O)O[C@H](/C(C)=C/[C@@H]3CC[C@@H](O)[C@H](OC)C3)[C@H](C)[C@@H](O)CC1=O)[C@H](C)C[C@@H]2OC [TACROLIMUS ANHYDROUS] | 0.48 |  | 0.1
